Experimental findings from ChEMBL document CHEMBL4024779, “Novel Terminal Bipheny-Based Diapophytoene Desaturases (CrtN) Inhibitors as Anti-MRSA/VISR/LRSA Agents with Reduced hERG Activity” (J Med Chem, 2018) are described below.

The subject of data set [1] is Staphylococcus aureus. The data set can be described thus: In vivo anti-virulence activity against Staphylococcus aureus Newman infected in BALB/c mouse model assessed as reduction in bacterial load in heart at 0.4 mg bid for 3.5 days administered orally 6 hrs post infection by serial dilution method relative to control. The data set is classed as functional, organism-based. The essentials:
(§1)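 Mice got 3.1 × 10^7 CFU S. aureus Newman by retro-orbital injection. Oral compound was given b.i.d. for 3.5 d, starting 6 h after infection. […] Log10 CFU was counted per kidney and per heart.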

Data set [2] can be described thus: Inhibition of CrtN in methicillin-resistant Staphylococcus aureus HS663 assessed as reduction in staphyloxanthin levels after 48 hrs by spectrophotometric method-based pigment inhibition assay.
For data set [3], the system named is Staphylococcus aureus. The data set can be described thus: In vivo anti-virulence activity against Staphylococcus aureus NRS271 infected in BALB/c mouse model assessed as reduction in bacterial load in kidney at 0.2 mg bid for 3.5 days administered orally 6 hrs post infection by serial dilution method relative to control. The data set is classed as functional, organism-based. In a few lines: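 Mice were infected by retro-orbital injection with Mu50 (4.6 × 10^9 CFU) or NRS271 (3.5 × 10^8 CFU). Oral compound was given b.i.d. for 3.5 d, starting 6 h after infection. Log10 CFU was counted per kidney and per heart.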

Data set [4] in a line: Inhibition of CrtN in methicillin-resistant Staphylococcus aureus LRSA56 assessed as reduction in staphyloxanthin levels after 48 hrs by spectrophotometric method-based pigment inhibition assay.
A short description of data set [5]: AUC (0 to infinity) in Sprague-Dawley rat at 10 mg/kg, po administered as single dose by LC-MS/MS analysis. Conditions: in vivo. More on the design: dose 10 mg/kg, route oral, time infinity. It counts as ADME, organism-based.
The nature of data set [6]: AUC (0 to infinity) in Sprague-Dawley rat at 5 mg/kg, iv administered as single dose by LC-MS/MS analysis. It counts as ADME, organism-based. More on the design: dose 5 mg/kg, time infinity, route intravenous. Conditions: in vivo.
Data set [7] concerns Staphylococcus aureus. The data set can be described thus: In vivo anti-virulence activity against Staphylococcus aureus Newman infected in BALB/c mouse model assessed as reduction in bacterial load in heart at 0.4 mg bid for 3.5 days administered orally 6 hrs post infection by serial dilution method relative to vancomycin. More on the design: scale not given: the % may be the effect or the level left. The data set is classed as functional. In a few lines: as §1

The test system of data set [8] is Liver. The data set can be described thus: (§2) Half life in human liver microsomes at 2 uM after 60 mins in presence of NADPH by LC-MS/MS method. The data set is classed as ADME, microsome. The following applies: microsomes, 1 h, 2 µM. (Liver microsomes are vesicles of endoplasmic reticulum, rich in cytochrome P450 enzymes.)
Data set [9] is described as follows: Half life in Sprague-Dawley rat at 5 mg/kg, iv administered as single dose by LC-MS/MS analysis. It counts as ADME, organism-based. Conditions: in vivo.
The nature of data set [10]: Tmax in mouse at 10 mg/kg, po administered as single dose by LC-MS/MS analysis. Conditions: in vivo. It counts as ADME, organism-based.
The test system of data set [11] is Pseudomonas aeruginosa. The data set can be described thus: Antibacterial activity against Pseudomonas aeruginosa after 24 hrs by broth dilution method. It counts as functional. For orientation: In broth dilution the organism is exposed to a series of concentrations in liquid medium.
Data set [12] is described as follows: Cmax in Sprague-Dawley rat at 5 mg/kg, iv administered as single dose by LC-MS/MS analysis. The following applies: in vivo. More on the design: dose 5 mg/kg, route intravenous. The data set is classed as ADME, organism-based.
Data set [13] in a line: as §2. The data set is classed as ADME, microsome. Conditions: liver microsomes.

The source made the active and inactive calls. The rule behind the calls is not given here.

As a reminder, the IC50 is the point on the concentration scale where inhibition reaches its midpoint. As usually defined, the AUC(0-inf) is the area under the concentration-time curve extrapolated to infinity. In general, half-life refers to how long it takes for the measured level to halve. Broadly, the Tmax is the time from dosing to the highest level. The term MIC denotes the least concentration at which growth counts as inhibited. Usually Cmax stands for the highest concentration seen after dosing. Regarding `CN(C/C=C/c1ccc(-c2ccccc2)cc1)Cc1coc2ccccc12.Cl`, the result in data set [1] was inactive. The IC50 in data set [2] is 0.02 nM; in data set [4], 1.8 nM. Further, the outcome in [3] was Active. The AUC(0-inf) turned out to be 0.93 µg·h/mL in data set [5] and 2.86 µg·h/mL in data set [6]. In addition, in [7], the Activity is over 55.3%. The t1/2 in [8] stood at 0.845 h. Moreover, in [9], the half-life is 2.46 h. In addition, the Tmax in data set [10] is 2 h. In [11], this molecule displayed an MIC of over 500 mg/L. For the same molecule, the highest level in data set [12] (Cmax) was 4.61 µg/mL.
As to `CN(C/C=C/c1ccc(-c2ccccc2)cc1)Cc1cccc2cc[nH]c12.Cl`, the half-life at 2 µM in data set [13] is 1.56 h.
